In ChEMBL document CHEMBL1135426, “Synthesis, receptor potency, and selectivity of halogenated diphenylpiperidines as serotonin 5-HT2A ligands for PET or SPECT brain imaging” (J Med Chem, 2002) one finds Ki data, which are given here for eleven compounds.

Each structure is given as a SMILES string.

T1 sequence (P28223 whole entry): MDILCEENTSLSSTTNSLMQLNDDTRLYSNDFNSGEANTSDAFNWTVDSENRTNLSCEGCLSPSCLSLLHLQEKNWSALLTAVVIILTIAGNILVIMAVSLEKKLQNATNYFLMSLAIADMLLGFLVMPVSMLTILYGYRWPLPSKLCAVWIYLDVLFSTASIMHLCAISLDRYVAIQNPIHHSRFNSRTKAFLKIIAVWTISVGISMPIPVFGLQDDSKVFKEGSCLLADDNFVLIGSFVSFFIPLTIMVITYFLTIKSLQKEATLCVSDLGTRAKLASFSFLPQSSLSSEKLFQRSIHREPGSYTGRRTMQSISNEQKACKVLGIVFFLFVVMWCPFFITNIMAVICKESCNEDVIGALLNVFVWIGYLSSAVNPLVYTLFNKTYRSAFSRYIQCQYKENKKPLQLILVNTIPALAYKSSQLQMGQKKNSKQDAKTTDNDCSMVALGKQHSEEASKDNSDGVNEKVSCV

One test has as its target T1, 5-hydroxytryptamine receptor 2A (Homo sapiens, UniProt P28223). In words: Binding affinity against 5-hydroxytryptamine 2A receptor in humans. A digest of the protocol:
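Membranes of transfected COS-7 cells expressing human 5-HT2A, with 1.0 nM [3H]ketanserin, room temperature, 60 min. 10 µM altanserin as blank. Filtration and scintillation counting. Ki obtained by Cheng-Prusoff from the radioligand apparent Kd.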
For orientation: Ki means a dissociation constant, usually derived from enzyme kinetics or from competition with a known ligand. In turn, `O=C(c1ccc(F)cc1)C1CCN(CCn2c(=S)[nH]c3ccccc3c2=O)CC1` [ALTANSERIN] showed a Ki of 0.3 nM.

The target of the next test is T1, 5-hydroxytryptamine receptor 2A. The test is described as follows: Tested on genetically transfected COS7 cell membranes selectively expressing human 5-hydroxytryptamine 2A receptor, using [3H]ketanserin as radioligand. The class given is cell-based, COS-7. A digest of the protocol: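 Membranes of transfected COS-7 cells expressing human 5-HT2A, with 1.0 nM [3H]ketanserin, room temperature, 60 min. 10 µM altanserin as blank. Filtration and scintillation counting. Competition curves over ≥6 concentrations yield IC50 ± SE. Ki obtained by Cheng-Prusoff from the radioligand apparent Kd.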
As for `OC(c1ccc(F)cc1)C1CCN(CCc2ccc(I)cc2)CC1` (stereo unspecified), the Ki was determined as 32.1 nM.

Turning to `OC(c1ccc(F)cc1)C1CCN(Cc2ccccc2I)CC1` (stereo unspecified), the Ki was greater than 10000 nM.

With `O=[N+]([O-])c1ccc(C(O)C2CCN(CCc3ccccc3)CC2)cc1` (stereo unspecified), the affinity, expressed as Ki, was 1.15 nM.

In turn, `O=C(c1ccc(F)cc1)C1CCN(Cc2cccc(I)c2)CC1` registered a Ki of 12.7 nM.

As to `OC(c1ccc(F)cc1)C1CCN(CCc2cccc(I)c2)CC1` (stereo unspecified), affinity was put at a Ki of 13.1 nM.

Consider `OC(c1ccc(F)cc1)C1CCN(Cc2cccc(I)c2)CC1` (stereo unspecified), for which the Ki was greater than 10000 nM.

In the case of `O=C(c1ccc([N+](=O)[O-])cc1)C1CCN(CCc2ccccc2)CC1`, the Ki was 9.34 nM.

`O=C(c1ccc(F)cc1)C1CCN(Cc2ccccc2I)CC1` returned an inhibition constant Ki of 191 nM.

As for `O=C(c1ccc(F)cc1)C1CCN(Cc2ccc(I)cc2)CC1`, the affinity, expressed as Ki, was 227 nM.

Compound `OC(c1ccc(F)cc1)C1CCN(Cc2ccc(I)cc2)CC1` (stereo unspecified) returned a Ki greater than 10000 nM.
